This is an account of results in ChEMBL document CHEMBL3351523 (Bioorg Med Chem, 2014).

One data set relates to Coxsackievirus B5. As to the kind of experiment: Antiviral activity against Coxsackievirus B5 infected in african green monkey Vero 76 cells assessed as reduction in plaque number after 3 days by plaque reduction assay. To be noted: Enterovirus B, 72 h. The data set is classed as functional, organism-based. On the technique in general: In a plaque reduction assay, fewer plaques than in the control indicate reduced infectivity or spread.

The subject of a further data set is Human alphaherpesvirus 1. As to the kind of experiment: Antiviral activity against HSV1 infected in african green monkey Vero 76 cells assessed as reduction in plaque number after 3 days by plaque reduction assay. The class given is functional, organism-based. Particulars: Human alphaherpesvirus 1, Vero, 72 h.
The nature of data set [1]: Cytotoxicity against mock-infected human MT4 cells after 96 hrs by MTT assay. The data set is classed as cell-based. Put shortly: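 Exponentially growing MT-4 cells were seeded at 1 × 10^5 cells/mL in RPMI-1640 with 10% FBS and held at 37 °C, 5% CO2 with serial compound dilutions. Viability was read by MTT after 96 h. CC50 from linear regression against untreated controls.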
A general note: Formazan colour is commonly taken as a measure of viable cells.

Data set [2] can be described thus: Cytotoxicity against mock-infected MDBK cells after 48 to 96 hrs by MTT assay. The class given is cell-based, Bos taurus. To be noted: cattle. Put shortly: (§1)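 Mock-infected MDBK (6 × 10^5 cells/mL; MEM-E, 10% horse serum, 1 mM pyruvate) or BHK (1 × 10^6 cells/mL; MEM-E, 10% FBS) cells were incubated at 37 °C, 5% CO2 with serial dilutions from 100 µM, 1:5. Viability by MTT after 48–96 h. CC50 from linear regression against untreated controls.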

In another data set the test system is Vaccinia virus. As to the kind of experiment: Antiviral activity against Vaccinia Virus infected in african green monkey Vero 76 cells assessed as reduction in plaque number after 3 days by plaque reduction assay. Particulars: Orthopoxvirus vaccinia, 72 h. The class given is functional, organism-based.
In data set [3] the test system is Human immunodeficiency virus 1. As to the kind of experiment: Antiviral activity against HIV1 infected in human MT4 cells assessed as inhibition of virus-induced cytopathogenicity after 4 days by MTT assay. The class given is functional, organism-based. Particulars: Human immunodeficiency virus 1, MT4, 96 h. In a few lines: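 MT-4 cells (1 × 10^4/well in RPMI) were infected acutely with HIV-1 IIIB, 100 CCID50 (m.o.i. 0.01), with serial dilutions from 100 µM, 1:5. After 4 days at 37 °C, protection from virus-induced cytopathogenicity was read by MTT. EC50 came from linear regression against untreated controls.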

The subject of data set [4] is Bovine viral diarrhea virus 1. As to the kind of experiment: Antiviral activity against Bovine viral diarrhea virus infected in MDBK cells assessed as inhibition of virus-induced cytopathogenicity after 3 to 4 days by MTT assay. The class given is functional, organism-based. To be noted: Bovine viral diarrhea virus isolates and strains. In general terms: Cytopathic effects are the visible damage that an infection or toxin causes in cultured cells.

Another data set deals with Yellow fever virus. As to the kind of experiment: Antiviral activity against Yellow fever virus infected in BHK21 cells assessed as inhibition of virus-induced cytopathogenicity after 3 to 4 days by MTT assay. To be noted: BHK-21. The class given is functional, organism-based.
Data set [5] is described as follows: Cytotoxicity against mock-infected african green monkey Vero 76 cells after 48 to 96 hrs by MTT assay. The data set is classed as cell-based. Particulars: chlorocebus sabaeus, mock-infected Vero 76 cells.
Data set [6] concerns Vesicular stomatitis virus. As to the kind of experiment: Antiviral activity against Vesicular stomatitis virus infected in african green monkey Vero 76 cells assessed as reduction in plaque number after 2 days by plaque reduction assay. Particulars: 48 h. The data set is classed as functional, organism-based.
In the next data set the test system is Poliovirus 1. As to the kind of experiment: Antiviral activity against Poliovirus type 1 Sabin strain infected in african green monkey Vero 76 cells assessed as reduction in plaque number after 2 days by plaque reduction assay. The data set is classed as functional, organism-based. Particulars: Enterovirus C, 48 h.
The next data set concerns Reovirus sp. As to the kind of experiment: Antiviral activity against Reovirus type-1 infected in BHK21 cells assessed as inhibition of virus-induced cytopathogenicity after 3 to 4 days by MTT assay. The class given is functional, organism-based. To be noted: BHK-21.
The nature of data set [7]: Cytotoxicity against mock-infected BHK21 cells after 48 to 96 hrs by MTT assay. Particulars: Mesocricetus auratus, BHK-21. The data set is classed as functional. In a few lines:
as §1

Data set [8] deals with Respiratory syncytial virus. As to the kind of experiment: Antiviral activity against Respiratory syncytial virus infected in african green monkey Vero 76 cells assessed as reduction in plaque number after 5 days by plaque reduction assay. To be noted: human respiratory syncytial virus, 120 h. The data set is classed as functional, organism-based.

For orientation: EC50 means the concentration that produces a half-maximal response. What is called CC50 is the concentration that lowers cell viability or growth by half.

`c1ccc2[nH]c(C[C@H]3CCCN4CCCC[C@H]34)nc2c1`: the EC50 (in the data set on Coxsackievirus B5; in the data set on Human alphaherpesvirus 1; in the data set with Vaccinia virus; in data set [3]; in data set [4]; in the data set on Yellow fever virus) was > 100 µM in each case. For the same compound, the EC50 (in [6]; in the data set on Poliovirus 1; with Reovirus sp.; in [8]) was > 100 µM throughout. In addition, the CC50 at 96 h in data set [1] is > 100 µM. Besides, the CC50 in data set [2], in [5] and in data set [7] was > 100 µM each time.
Regarding `FC(F)(F)c1ccc2c(c1)nc(Cc1ccc(Cl)c(Cl)c1)n2C[C@@H]1CCCN2CCCC[C@H]12`, the EC50 (with Coxsackievirus B5; in the data set on Human alphaherpesvirus 1; in the data set on Vaccinia virus; in [3]; in [4]; in the data set with Yellow fever virus) was > 100 µM throughout. Further, the EC50 (in [6]; in the data set on Poliovirus 1; with Reovirus sp.; in data set [8]) was > 100 µM in each case. For the same compound, the CC50 at 96 h in [1] was > 100 µM. Also, the CC50 in data set [2] is 37 µM; in data set [5], > 100 µM; in data set [7], > 100 µM.
Consider `COc1ccc(-c2nc3cc(C(F)(F)F)ccc3n2C[C@@H]2CCCN3CCCC[C@H]23)cc1`, for which the EC50 (in the data set on Coxsackievirus B5; with Human alphaherpesvirus 1; in the data set with Vaccinia virus; in data set [3]; in [4]; in the data set on Yellow fever virus) was > 100 µM in each case. For the same compound, the EC50 in [6] is > 100 µM; with Poliovirus 1 it was > 100 µM; in the data set with Reovirus sp., 27 µM; in [8], > 100 µM. This compound also had a CC50 at 96 h in data set [1] of 25 µM. Also, the CC50 was > 100 µM in data set [2], 75 µM in data set [5] and 65 µM in [7].
Compound `O=C1Nc2ccc(Cl)cc2[C@@](C#CC2CC2)(C(F)(F)F)O1` [EFAVIRENZ] registered a CC50 at 96 h in data set [1] of 38 µM.
In the case of `CCCCn1c(-c2ccc(OC)cc2)nc2cc(C(F)(F)F)ccc21`, the EC50 (in the data set on Coxsackievirus B5; in the data set on Human alphaherpesvirus 1; in the data set on Vaccinia virus; in data set [3]; in data set [4]; with Yellow fever virus) was > 100 µM throughout. Also, the EC50 in data set [6] is > 100 µM; in the data set on Poliovirus 1 it was 25 µM; with Reovirus sp. it was > 100 µM; in data set [8], > 100 µM. The CC50 at 96 h in data set [1] was > 100 µM. The figures for the CC50 in data set [2], in data set [5] and in data set [7] were 22 µM, 80 µM and 35 µM, respectively.
For `CC1(c2nc3ccccc3[nH]2)CCC(C(N)=O)C(C)(C)O1` (stereo not drawn), the EC50 (in the data set with Human alphaherpesvirus 1; in [3]; in [4]; with Yellow fever virus; in data set [6]; in the data set on Poliovirus 1) was > 100 µM in each case. Further, the EC50 with Reovirus sp. was > 100 µM. Moreover, the CC50 at 96 h in [1] is > 100 µM. Besides, the CC50 in data set [2], in [5] and in data set [7] was > 100 µM in each case.
`Clc1cc2nc(C3CCCCO3)[nH]c2cc1Cl` (stereo not drawn): the EC50 is > 100 µM with Human alphaherpesvirus 1; > 100 µM in data set [3]; > 100 µM in data set [4]; > 100 µM with Yellow fever virus; > 100 µM in [6]; 60 µM in the data set on Poliovirus 1. In the data set with Reovirus sp., the EC50 is > 100 µM. This compound also registered a CC50 at 96 h in data set [1] of 6 µM. The CC50 in [2], in [5] and in [7] was > 100 µM throughout.
As to `c1ccc2c(c1)ncn2C1CCCCO1` (stereo not drawn), in data set [1], the CC50 at 96 h is > 100 µM. The CC50 in data set [2] and in [7] was > 100 µM each time. The EC50 (in data set [3]; in data set [4]; with Yellow fever virus) was > 100 µM in each case.
`ClC1(Cl)C2CCOC21n1cnc2ccccc21` (stereo not drawn) had a CC50 at 96 h in [1] of 33 µM. The EC50 in data set [3] was > 100 µM.
Take `CC1(c2nc3ccccc3[nH]2)CCC(C#N)C(C)(C)O1` (stereo not drawn): the EC50 (with Human alphaherpesvirus 1; in data set [3]; in data set [4]; in the data set with Yellow fever virus; in data set [6]; with Poliovirus 1) was > 100 µM throughout. Further, the EC50 with Reovirus sp. was > 100 µM. Also, the CC50 at 96 h in data set [1] was > 100 µM. In addition, the CC50 in [2], in data set [5] and in data set [7] was > 100 µM throughout.
With `O=C1c2ccccc2-n2c(nc3cccnc32)CN1C[C@@H]1CCCN2CCCC[C@H]12`, the EC50 in the data set with Coxsackievirus B5 is > 100 µM; with Vaccinia virus, > 100 µM; in data set [3], > 100 µM; in data set [4] it was 17 µM; in the data set with Yellow fever virus, > 100 µM; in [6], > 100 µM. Moreover, the concentration giving a half-maximal response (EC50) (with Poliovirus 1; in data set [8]) was > 100 µM each time. This compound had a CC50 at 96 h in data set [1] of 31 µM. In addition, the CC50 is 91 µM in data set [2], > 90 µM in data set [5] and 37 µM in data set [7].
As for `c1ccc2[nH]c(C3CCCCO3)nc2c1` (stereo not drawn), the EC50 (in the data set with Human alphaherpesvirus 1; in data set [3]; in data set [4]; with Yellow fever virus; in data set [6]; with Poliovirus 1) was > 100 µM in each case. In addition, the EC50 in the data set on Reovirus sp. was > 100 µM. Also, the CC50 at 96 h in data set [1] is > 100 µM. The CC50 in [2], in data set [5] and in data set [7] was > 100 µM throughout.
Regarding `Clc1cc2nc(C3CCCO3)[nH]c2cc1Cl` (stereo not drawn), the CC50 in [2] and in [7] was > 100 µM in each case. In addition, the EC50 (in data set [4]; in the data set on Yellow fever virus) was > 100 µM each time.
As to `Clc1cc2ncn(C3CCCO3)c2cc1Cl` (stereo not drawn), the CC50 at 96 h in [1] is > 100 µM. The CC50 in [2] and in data set [7] was > 100 µM each time. The EC50 (in data set [3]; in data set [4]; in the data set on Yellow fever virus; with Reovirus sp.) was > 100 µM each time.
Consider `CC1(c2nc3cc(Cl)c(Cl)cc3[nH]2)CCC(CO)C(C)(C)O1` (stereo not drawn), for which the EC50 with Human alphaherpesvirus 1 was 60 µM; in data set [3], > 100 µM; in data set [4] it was 46 µM; with Yellow fever virus, > 100 µM; in data set [6], > 100 µM; in the data set with Poliovirus 1 it was 12 µM. In addition, the EC50 in the data set on Reovirus sp. is > 100 µM. In data set [1], this compound gave a CC50 at 96 h of 33 µM. Also, the CC50 in [2], in [5] and in data set [7] was > 100 µM each time.
With `Nc1nc2c(ncn2COCCO)c(=O)[nH]1` [ACYCLOVIR], the EC50 in the data set on Coxsackievirus B5 is > 100 µM; with Human alphaherpesvirus 1 it was 1.2 µM; with Vaccinia virus it was > 100 µM; in data set [4], > 100 µM; in the data set on Yellow fever virus it was > 100 µM; in [6], > 100 µM. The EC50 (with Poliovirus 1; in the data set on Reovirus sp.; in [8]) was > 100 µM each time. In addition, in data set [1], the CC50 at 96 h is > 100 µM. Also, the CC50 in [2], in data set [5] and in data set [7] was > 100 µM in each case.
Regarding `FC(F)(F)c1ccc2[nH]c(C3CCCCO3)nc2c1` (stereo not drawn), the EC50 (in the data set with Human alphaherpesvirus 1; in data set [3]; in [4]; with Yellow fever virus; in data set [6]; in the data set on Poliovirus 1) was > 100 µM throughout. In addition, the EC50 with Reovirus sp. is > 100 µM. The same compound had a CC50 at 96 h in [1] of 97 µM. Besides, the CC50 in data set [2], in data set [5] and in data set [7] was > 100 µM throughout.
On to `Clc1ccc2[nH]c(C3CCCCO3)nc2c1` (stereo not drawn), for which the EC50 with Human alphaherpesvirus 1 was > 100 µM; in data set [3], > 100 µM; in data set [4], > 100 µM; with Yellow fever virus it was > 100 µM; in data set [6] it was > 100 µM; in the data set on Poliovirus 1, 20 µM. For the same compound, in the data set on Reovirus sp., the EC50 was > 100 µM. In addition, in [1], the CC50 at 96 h was > 100 µM. The CC50 in data set [2], in data set [5] and in [7] was > 100 µM throughout.
